pIC50, pKi: −log10 of the molar value.
How the values were obtained:
[1] = molecular target: T1, 11-beta-hydroxysteroid dehydrogenase 1 (Homo sapiens, UniProt P28845); assay: Inhibition of human 11beta-HSD1 expressed in CHO cells assessed as conversion of cortisone to cortisol by ELISA; assay type: cell-based
[2] = molecular target: T1, 11-beta-hydroxysteroid dehydrogenase 1; assay: Inhibition of human recombinant 11beta-HSD1 expressed in Escherichia coli using [3H]cortisone by scintillation proximity assay
[3] = molecular target: T2, Nuclear receptor subfamily 1 group I member 2 (Homo sapiens, UniProt O75469); assay: Transactivation of human PXR transfected in HEK cells at 20 uM by luciferase reporter gene assay relative to 12.5 uM rifampin; assay type: cell-based; settings: hek293, 20 µM
T2 sequence (O75469 whole entry): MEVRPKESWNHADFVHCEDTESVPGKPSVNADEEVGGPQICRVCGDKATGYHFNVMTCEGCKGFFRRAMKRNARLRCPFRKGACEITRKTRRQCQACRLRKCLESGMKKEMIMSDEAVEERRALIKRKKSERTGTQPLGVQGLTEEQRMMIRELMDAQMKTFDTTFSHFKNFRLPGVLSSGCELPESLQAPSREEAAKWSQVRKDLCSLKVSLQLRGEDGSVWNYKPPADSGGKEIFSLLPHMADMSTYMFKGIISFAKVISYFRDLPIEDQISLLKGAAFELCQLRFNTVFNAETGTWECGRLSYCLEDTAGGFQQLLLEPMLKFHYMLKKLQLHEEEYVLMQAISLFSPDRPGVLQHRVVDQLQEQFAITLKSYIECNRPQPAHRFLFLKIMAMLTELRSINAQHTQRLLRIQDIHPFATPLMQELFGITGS
How it was run: (§1)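 HEK cells transfected with human PXR fused to a firefly luciferase reporter. Luciferase activity is expressed as percent of the 12.5 µM rifampin response. Run in triplicate; SEM reported.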

[4] = molecular target: T3, 11-beta-hydroxysteroid dehydrogenase type 2 (Homo sapiens, UniProt P80365); assay: Inhibition of human 11beta-HSD2 expressed in CHO cells using [3H]cortisol by scintillation proximity assay; assay type: cell-based
T3 sequence (P80365 whole entry): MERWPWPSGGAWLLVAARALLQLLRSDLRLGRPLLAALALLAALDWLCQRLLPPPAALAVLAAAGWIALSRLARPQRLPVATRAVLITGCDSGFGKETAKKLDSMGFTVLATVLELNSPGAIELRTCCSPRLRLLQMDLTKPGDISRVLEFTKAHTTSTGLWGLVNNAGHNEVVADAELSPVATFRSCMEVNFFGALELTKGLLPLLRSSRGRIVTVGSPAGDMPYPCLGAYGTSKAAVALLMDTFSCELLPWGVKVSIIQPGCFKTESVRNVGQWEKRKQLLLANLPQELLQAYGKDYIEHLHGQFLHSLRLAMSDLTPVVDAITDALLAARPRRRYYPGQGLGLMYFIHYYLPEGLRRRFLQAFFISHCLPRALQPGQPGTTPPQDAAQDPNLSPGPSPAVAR
How it was run: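 Human 11β-HSD2 from CHO cells with [3H]cortisol 3 nM and NAD+ 300 µM, in 0.1 M sodium phosphate pH 7.6. 1 h at room temperature, then stopped with 18β-glycyrrhetinic acid. Anticortisol antibody and antimouse SPA beads added for 30 min; radiometric read-out.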

[5] = molecular target: T4, PXR (nuclear receptor subfamily 1 group I member 2) (Homo sapiens, UniProt O75469); assay: Transactivation of human PXR transfected in HEK cells at 2 uM by luciferase reporter gene assay relative to 12.5 uM rifampin; assay type: cell-based; settings: HEK293 cells transfected with human PXR, read-out: Activity; how it was run: as §1
T4 sequence (O75469 whole entry): T2 sequence (O75469 whole entry)

Hepatocyte [6] = assay: Induction of CYP3A4 in cryopreserved human hepatocytes from female NPV donars with history of tobacco and substance usage assessed as mRNA expression at 20 uM relative to 20 uM rifampin; assay type: functional
Hepatocyte [7] = assay: Induction of CYP3A4 in cryopreserved human hepatocytes from male DJV donars with no adverse medical history or substance or alcohol abuse assessed as mRNA expression at 20 uM relative to 20 uM rifampin; assay type: functional
Cytochrome P450 3A4 [8] = molecular target: T5, Cytochrome P450 3A4 (Homo sapiens, UniProt P08684); assay: Induction of CYP3A4 activity in cryopreserved human hepatocytes from male DJV donars with no adverse medical history or substance or alcohol abuse at 20 uM relative to 20 uM rifampin
T5 sequence (P08684 whole entry): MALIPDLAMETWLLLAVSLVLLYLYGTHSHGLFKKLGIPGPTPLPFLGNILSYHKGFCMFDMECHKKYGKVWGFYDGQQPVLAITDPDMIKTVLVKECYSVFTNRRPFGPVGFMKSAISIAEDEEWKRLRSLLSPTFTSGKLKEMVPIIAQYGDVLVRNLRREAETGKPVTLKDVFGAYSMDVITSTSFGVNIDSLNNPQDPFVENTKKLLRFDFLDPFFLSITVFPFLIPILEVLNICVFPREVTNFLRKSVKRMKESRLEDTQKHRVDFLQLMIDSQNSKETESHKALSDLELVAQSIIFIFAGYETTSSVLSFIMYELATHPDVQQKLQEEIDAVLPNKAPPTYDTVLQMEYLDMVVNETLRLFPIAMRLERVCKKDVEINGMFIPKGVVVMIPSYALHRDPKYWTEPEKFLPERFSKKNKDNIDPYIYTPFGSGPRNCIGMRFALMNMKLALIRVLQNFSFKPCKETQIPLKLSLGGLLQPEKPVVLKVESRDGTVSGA

Cytochrome P450 3A4 [9] = molecular target: T5, Cytochrome P450 3A4; assay: Induction of CYP3A4 activity in cryopreserved human hepatocytes from female NPV donars with history of tobacco and substance usage at 20 uM relative to 20 uM rifampin

T1 sequence (P28845 whole entry): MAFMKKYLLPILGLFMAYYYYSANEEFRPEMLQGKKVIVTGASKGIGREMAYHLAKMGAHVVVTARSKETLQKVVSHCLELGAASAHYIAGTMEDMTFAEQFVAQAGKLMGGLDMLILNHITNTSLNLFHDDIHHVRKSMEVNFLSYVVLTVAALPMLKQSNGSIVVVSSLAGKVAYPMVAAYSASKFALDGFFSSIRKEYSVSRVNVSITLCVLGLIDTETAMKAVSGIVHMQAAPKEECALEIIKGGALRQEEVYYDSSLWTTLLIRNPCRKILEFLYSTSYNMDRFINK

| Structure (SMILES) | pIC50 [1] | pKi [2] | Activity [3] [%] | further results |
| --- | --- | --- | --- | --- |
| C[C@H](NC1=NC(=O)C(C)(C(C)(C)O)S1)c1ccc(F)cc1 (some centres undefined) | 7.29 | 7.19 | 10 | pIC50 [4]: < 5.00 |
| C[C@H](NC1=NC(=O)[C@@](C)(C(F)(F)F)S1)c1ccccc1F | – | – | 45 | Activity (Hepatocyte [6]): 67%; Activity (Hepatocyte [7]): 110%; Activity (Cytochrome P450 3A4 [8]): 64%; Activity (Cytochrome P450 3A4 [9]): 56% |

Continued, in another order:

| pIC50 [1] | pKi [2] | Activity [3] [%] | Structure (SMILES) | further results |
| --- | --- | --- | --- | --- |
| 6.52 | 6.68 | – | C[C@H](NC1=NC(=O)[C@@](C)(C(C)(C)O)S1)c1ccc(F)cc1 | – |
| – | – | 97 | C[C@H](NC1=NC(=O)C(C)(c2ccc(C3(C(N)=O)CC3)cc2)S1)c1ccc(F)cc1 (some centres undefined) | activity at 2 µM [5]: 6.7% |
| 7.85 | – | – | O=C(Nc1cccc(C(=O)N2CCC[C@@H]3CCCC[C@H]32)c1)c1ccccc1 | – |

Reference: ChEMBL document CHEMBL1151735, “Further studies with the 2-amino-1,3-thiazol-4(5H)-one class of 11beta-hydroxysteroid dehydrogenase type 1 inhibitors: reducing pregnane X receptor activity and exploring activity in a monkey pharmacodynamic model” (J Med Chem, 2008)
